The values that follow come from publication PMC9398548 (European journal of pharmaceutical sciences : official …, 2020).

Structures are written as SMILES. Where two headings read alike, the source gives them in different places.

The test system of assay [1] is CEM cells. Kind of assay: MTT cytotoxicity assay in CEM cells. The settings on record: read-out: CEM- IC50, 48 h, Mean±SD, n=3. Type of assay: cell-based. The procedure, abridged: (§1)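 Cells were grown in suspension in RPMI 1640 with 10% FBS and penicillin/streptomycin/amphotericin B at 37 °C under 5% CO2. They were seeded at ~5×10^3 cells/well, kept overnight, then exposed to test compounds diluted in DMSO for 48 h. Cells were pelleted (300 g, 4 °C, 5 min) and washed twice in phosphate buffer. MTT (5 mg/ml stock) was added for 4 h at 37 °C, formazan dissolved in DMSO, and A570 read. Triplicate; IC50 given as mean±SD.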

In assay [2] the test system is K562 cells. In words: MTT cytotoxicity assay in K562 cells. Type of assay: cell-based. The settings on record: read-out: K562- IC50. The procedure, abridged:
as §1
In general terms: Tetrazolium assays rely on reduction of a dye to a coloured formazan, in cell work by metabolically active cells.

Turning to `O=C(CN1C(=O)SC(=Cc2ccc(Br)cc2)C1=O)Nc1ccc(F)cc1F` [Compound G2, 2-[5-(4-Bromobenzylidene)-2,4-dioxo-thiazolidin-3-yl]-N-(2,4-diflurophenyl)acetamide], the concentration for half-maximal inhibition (IC50) in assay [1] was 47.7 ± 2.12 µM; in assay [2] (MTT, 48 h, Mean±SD, n=3) it was greater than 50 µM.
Turning to `Cc1ccc(C=C2SC(=O)N(CC(=O)Nc3ccc(F)cc3F)C2=O)cc1C` [Compound G4, N-[2,4-Difluorophenyl)-2-[5-(3,4-dimethylbenzylidene)-2,4-dioxothiazolidin-3-yl]acetamide], the IC50 in assay [2] (Homo sapiens, K562, 48 h) is greater than 50 µM.
Turning to `O=C(CN1C(=O)SC(=Cc2ccc(F)cc2F)C1=O)Nc1ccc(Cl)cc1C(F)(F)F` [Compound G7, N-(4-Chloro-2-trifluoromethylphenyl)-2-[5-(2,4-difluorobenzylidene)-2,4-dioxothiazolidin-3-yl] acetamide], the IC50 in assay [1] is 40.4 ± 2.94 µM; in assay [2] (MTT, 48 h, Mean±SD, n=3), 36.8 ± 1.77 µM.
Take `O=C(CN1C(=O)SC(=Cc2ccc(F)cc2F)C1=O)Nc1ccc(F)cc1F` [Compound G8, 2-[5-(2,4-Difluorobenzylidene)-2,4-dioxothiazolidin-3-yl]-N-(2,4-diflurophenyl)acetamide]: the 50% inhibitory concentration (IC50) in assay [1] is 4.77 ± 1.51 µM; in assay [2] (MTT, 48 h, Mean±SD, n=3) it was 34.5 ± 3.01 µM.
As to `O=C(CN1C(=O)SC(=Cc2ccc(F)cc2)C1=O)Nc1ccc(F)cc1F` [Compound G10, N-(2,4-Difluoropheyl)-2-[5-(4-fluoro-benzylidene)-2,4-dioxothiazolidin-3-yl]acetamide], the half-inhibitory concentration (IC50) in assay [1] amounted to 27.4 ± 3.06 µM; in assay [2] (MTT, 48 h, Mean±SD, n=3) it was 45.4 ± 1.13 µM.
For `Cc1ccc(C=C2SC(=O)N(CC(=O)Nc3ccc(F)cc3F)C2=O)cc1` [Compound G12, N-(2,4-Difluoropheyl)-2-[5-(4-methylbenzylidene)-2,4-dioxothiazolidin-3-yl]acetamide], in that order: 9.93 ± 2.03 µM and greater than 50 µM.
Consider `O=C(CN1C(=O)SC(=Cc2ccccc2)C1=O)Nc1ccc(F)cc1F` [Compound G14, 2-[5-Benzylidene-2,4-dioxothiazolidin-3-yl]-N-(2,4-difluorophenyl)acetamide], for which the IC50 in assay [2] (Homo sapiens, K562, 48 h) is greater than 50 µM.
Turning to `O=C(CN1C(=O)SC(=Cc2ccc(F)cc2F)C1=O)Nc1cccc(C(F)(F)F)c1` [Compound G15, 2-(5-(2,4-difluorobenzylidene)-2,4-dioxothiazolidin-3-yl)-N-(3-(trifluoromethyl)phenyl) acetamide], the IC50 in assay [1] is 17.3 ± 1.16 µM; in assay [2] (MTT, 48 h, Mean±SD, n=3) it was greater than 50 µM.
`CC(=O)O[C@H]1C(=O)[C@@]2(C)[C@H]([C@H](OC(=O)c3ccccc3)[C@]3(O)C[C@H](OC(=O)[C@H](O)[C@@H](NC(=O)c4ccccc4)c4ccccc4)C(C)=C1C3(C)C)[C@]1(OC(C)=O)CO[C@@H]1C[C@@H]2O` [Paclitaxel, reference compound]: the IC50 in assay [2] (Homo sapiens, K562, 48 h) is 0.29 ± 0.15 µM.
Consider `CCc1ccc(CCOc2ccc(CC3SC(=O)NC3=O)cc2)nc1` (stereo not shown) [Pioglitazone, reference compound], for which the IC50 in assay [2] (Homo sapiens, K562, 48 h) came out at 32 ± 3.66 µM.

The term IC50 denotes the concentration that gives 50% inhibition.
